The text below walks through data of ChEMBL document CHEMBL4152290, “1H-Benzo[d]imidazoles and 3,4-dihydroquinazolin-4-ones: Design, synthesis and antitubercular activity” (Eur J Med Chem, 2018).

In brackets after ≈: the same amount, converted by molar mass.

This assay deals with Mycobacterium tuberculosis. Nature of the assay: Antitubercular activity against Mycobacterium tuberculosis H37Rv ATCC 27294 after 7 days by resazurin dye based assay. Type of assay: functional. To be noted: H37Rv ATCC 27294, 168 h. Put shortly:
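Resazurin microtiter MIC in 7H9 with 10% ADC. Two-fold dilutions from 1 mg/mL DMSO stocks span 25.0–0.05, 10.0–0.02 or 0.02–0.0004 µg/mL, with 2.5% DMSO final. Inoculum is bead-declumped culture grown in 7H9/10% OADC/0.05% Tween 80, diluted to OD600 0.006. Plates run 7 days at 37 °C, then 0.01% resazurin for 48 h. MIC is the lowest concentration preventing the blue-to-pink change. Three independent tests.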
For orientation: The colour change of resazurin is a common sign of viable cells or microbes.
As usually defined, the MIC is the smallest concentration in the dilution series that meets the test's criterion for growth inhibition. High values mean a need for much substance, low ones inhibition by little substance. For the molecule `O=C(CSc1nc2ccccc2[nH]1)Nc1ccc2c(c1)CCC2`, the minimal inhibitory concentration (MIC) is greater than 29.6 µM.
`O=C(CSc1nc2ccccc2[nH]1)NCc1ccccc1`: the MIC was greater than 33.6 µM.
The molecule `O=C(CSc1nc(O)c2ccccc2n1)N1CCCCC1` came in with an MIC greater than 33 µM.
With `O=C(CSc1nc(O)c2ccccc2n1)Nc1ccc(Br)cc1` the figure was greater than 25.6 µM.
Molecule `CC1CCCCC1NC(=O)CSc1nc2ccccc2[nH]1` (stereo not drawn) gave an MIC greater than 33 µM.
For `O=C(CSc1nc(O)c2ccccc2n1)Nc1ccc([N+](=O)[O-])cc1`, the MIC was greater than 28.1 µM.
`O=C(CSc1nc2ccccc2c(=O)[nH]1)NC1CCCC1` gave an MIC of 2.07 µM (≈ 0.628 µg/mL).
The value for `CN(C(=O)CSc1nc2ccccc2c(=O)[nH]1)C1CCCCC1` was greater than 75.4 µM.
The value for `CCCCCc1ccc(NC(=O)CSc2nc3ccccc3c(=O)[nH]2)cc1` was 26.2 µM (≈ 10 µg/mL); that for `C[C@H]1CC[C@H](NC(=O)CSc2nc3ccccc3[nH]2)CC1` was 16.5 µM (≈ 5.01 µg/mL).
With `C[C@@H](NC(=O)CSc1nc2ccccc2c(=O)[nH]1)C1CCCCC1` the figure was greater than 28.9 µM; with `Cc1ccc(NC(=O)CSc2nc3ccccc3c(=O)[nH]2)cc1`, greater than 30.7 µM.
Take `CCCCCc1ccc(NC(=O)CSc2nc3ccccc3[nH]2)cc1`: the MIC was greater than 70.7 µM.
The value for `CC1CCCC(NC(=O)CSc2nc3ccccc3[nH]2)C1` (stereo not drawn) was greater than 33 µM; that for `O=C(CSc1nc2ccccc2[nH]1)NCC1CCCCC1` was 82.4 µM (≈ 25 µg/mL).
For `O=C(CSc1nc2ccccc2c(=O)[nH]1)NCc1ccccc1`, the MIC came to 4.8 µM (≈ 1.56 µg/mL).
Molecule `CCCc1ccc(NC(=O)CSc2nc3ccccc3c(=O)[nH]2)cc1` returned an MIC greater than 28.3 µM.
`O=C(CSc1nc2ccccc2c(=O)[nH]1)N[C@@H]1CCc2ccccc2C1` had an MIC of 17.1 µM (≈ 6.25 µg/mL).
`C[C@H](NC(=O)CSc1nc2ccccc2[nH]1)C1CCCCC1` came in with an MIC greater than 31.5 µM.
With `O=C(CSc1nc2ccccc2c(=O)[nH]1)Nc1ccc2ccccc2c1` the figure was greater than 27.7 µM; with `C[C@H](NC(=O)CSc1nc2ccccc2c(=O)[nH]1)C1CCCCC1`, greater than 28.9 µM.
With `O=C(CSc1nc2ccccc2c(=O)[nH]1)Nc1ccc(I)cc1` the figure was greater than 22.9 µM; with `O=C(CSc1nc2ccccc2c(=O)[nH]1)Nc1ccc(F)cc1`, greater than 30.4 µM; with `O=C(CSc1nc2ccccc2[nH]1)Nc1ccc2ccccc2c1`, greater than 75 µM.
The value for `COc1ccccc1NC(=O)CSc1nc2ccccc2[nH]1` was greater than 31.9 µM.
Take `COc1ccc(NC(=O)CSc2nc3ccccc3c(=O)[nH]2)cc1`: the MIC is greater than 29.3 µM.
Molecule `CCCCCCCc1ccc(NC(=O)CSc2nc3ccccc3[nH]2)cc1` had a minimal inhibitory concentration (MIC) greater than 65.5 µM.
The value for `O=C(CSc1nc2ccccc2[nH]1)NC1CCCCC1` was greater than 31.3 µM; that for `CC1CCC(NC(=O)CSc2nc3ccccc3[nH]2)CC1` (stereo not drawn) was 41.2 µM (≈ 12.5 µg/mL); that for `O=C(CSc1nc2ccccc2c(=O)[nH]1)N[C@H]1CCc2ccccc2C1` was greater than 27.4 µM.
For the molecule `O=C(CSc1nc2ccccc2c(=O)[nH]1)Nc1ccccc1`, the MIC was greater than 32.1 µM.
With `O=C(CSc1nc2ccccc2c(=O)[nH]1)Nc1ccc(Cl)cc1` the figure was 28.9 µM (≈ 9.99 µg/mL); with `NNC(=O)c1ccncc1` [ISONIAZID], 2.9 µM (≈ 0.398 µg/mL).
